Measured values reported in PubChem BioAssay AID463141 (The Scripps Research Institute Molecular Screening Center, 2010).
“And” between values parts separate entries of the source, which are not always exact repeats. Equal values may be shown once. Out of some 330,000 compounds screened, about 350 (0.11%) were called active.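 Rule for the calls: active = activation above the mean of all tested compounds plus 3 SD (cut at about 21% in these data); inactive = the rest.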 For the sample, actives were picked, then their nearest neighbours and some compounds at random.

What follows are compounds tested against Caspase-3 (Homo sapiens) (UniProt P42574) (assay: procaspase-3 enzyme activation – biochemical, absorbance, PC-3 D3A mutant, single concentration, primary screen (AID 463141;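 note: 0% = DMSO alone and 100% = DMSO wells spiked with extra 5 µM PC-3 D3A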)). Details: recombinant procaspase-3 D3A, Ac-DEVD-pNA absorbance 405 nm; at 8.5 µM; hits give high values.
In short: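 System: Procaspase-3 D3A mutant. Medium: Zinc-free 300 mM NaCl, 50 mM HEPES, 0.01% Triton X-100. Schedule: 1 h preincubation plus 2 h reaction at 25 °C. Measured by: 405 nm absorbance of p-nitroaniline, reads at 0 and 120 min. Read-out: percent activation relative to control range.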

Chain of Caspase-3 (Homo sapiens) (P42574 whole entry D9A/D28A/D175A): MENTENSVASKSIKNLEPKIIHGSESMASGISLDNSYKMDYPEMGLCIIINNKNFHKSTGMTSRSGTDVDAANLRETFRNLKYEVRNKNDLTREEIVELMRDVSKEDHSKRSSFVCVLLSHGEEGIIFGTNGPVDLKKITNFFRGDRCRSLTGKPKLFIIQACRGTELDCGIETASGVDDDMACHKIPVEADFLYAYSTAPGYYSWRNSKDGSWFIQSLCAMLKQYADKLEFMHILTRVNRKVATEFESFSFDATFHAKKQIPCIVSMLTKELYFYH

activation, inactive:
COC(=O)c1cc(NC(=O)CN2CCC(C(N)=O)(N3CCCCC3)CC2)cc(C(=O)OC)c1 12.7%
CC(=O)c1ccc(N=C2SCCCN2C(=O)C2CCCCC2)cc1 8.2%
C=CCNC(=O)C1CC2c3ccccc3C1c1ccccc12 (centres undefined) 5.82%
CCC(C)(C)NC(=O)C(c1ccccn1)N(C(=O)c1csnn1)c1ccccc1 (centres undefined) 2.32%
C=CCn1c(SCc2nnc(-c3ccccc3)o2)nnc1C(O)c1ccccc1 (centres undefined) -1.35%
COc1ccc(/C=N/Nc2nc(-c3ccc(C)cc3)c(C#N)c(=O)[nH]2)cc1 8.75%
COc1ccc(-c2noc(CCC(=O)N3CCN(c4cccc(C)c4)CC3)n2)cc1 -0.7%
COc1ccc(C2CC(c3cccs3)=NN2c2ccc(F)cc2)cc1OC (centres undefined) -19.4%
O=C(NCc1ccccn1)Nc1ccc(Cl)cc1 -0.71%
Cc1ccc(-c2nc(SCC(=O)Nc3ccccc3OC(F)F)c3c(C)c(C(=O)O)sc3n2)cc1 -2.33%
COC(=O)[C@@H]1C[C@@]2(O)[C@H](O)[C@H](O)[C@H](O)C[C@H]2N1Cc1ccc(C(C)(C)C)cc1 1.49%
CN(C)CCNC(=O)C(C(=O)c1ccccc1)n1ccccc1=O (centres undefined) 2.49%
O=S(=O)(N/N=C\c1cccn1-c1ccccc1)c1ccc2ccccc2c1 0.8%
Cc1cccc(C2C3=C(CCCC3=O)N=C3c4ccccc4C(=O)C32)c1 (centres undefined) -13.4%
CCCc1cc(=O)oc2c(C)c(OCC(=O)Nc3ccccn3)ccc12 -8.09%
FC(F)(F)c1cccc(-c2nc(COc3ccc(Cl)cc3Cl)no2)c1 -1.22%
CCCCNc1nc2ccccc2nc1NS(=O)(=O)c1cccs1 10.7%
CCn1c(SCC(=O)NC2=NCCS2)nnc1C(C)NC(=O)c1ccccc1F (centres undefined) 2.41%
CCCN1C2=C(C(=O)CCC2)C(c2ccc(O)c(Br)c2)C2=C1CCCC2=O -10.1%
CC(=O)Nc1ccc(NC(=O)C(C)OC(=O)c2ccccc2C(=O)c2ccc(Cl)c([N+](=O)[O-])c2)cc1 (centres undefined) -0.74%
CCCN(C(=O)c1nc2nccc(C)n2n1)c1c(N)n(Cc2ccccc2)c(=O)[nH]c1=O 1.38%
CCCc1cc(=O)[nH]c(SCC(=O)Nc2ccc(C(=O)Nc3ccccc3OC)cc2)n1 0.24%
COc1ccccc1C(=O)N1CCN=C1SCc1cccnc1 -6.62%
CN(C)c1ccc(C=NCCc2ccc(S(N)(=O)=O)cc2)cc1 8.03%
COc1ccc(CN2[C@@H](CC(=O)O)c3cc(F)ccc3S2(=O)=O)cc1 3.51%
CCc1c(C)c2ccc(OC3CCCCC3=O)cc2oc1=O (centres undefined) 3.96%
Cn1nc([N+](=O)[O-])nc1Sc1ccc(C(C)(C)C)cc1 -0.3%
CC(C)C[C@H](NC(=O)[C@@H]1O[C@H]1C(=O)O)C(=O)NCCCCN=C(N)N 2.62%
C=CCSc1ccc(S(=O)(=O)N2CCN(C)CC2)cn1 6.46%
CCCc1nc2c(C)cc(-c3nc4ccccc4n3C)cc2n1Cc1ccc(-c2ccccc2C(=O)O)cc1 5.04%
O=C(CCCn1c(=O)c2sccc2n(CC(=O)NCC2CCCO2)c1=O)NCc1ccco1 (centres undefined) 3.97%
CCN1CCN(C(=O)C2(NC(=O)Nc3cccc(F)c3)CCCCC2)CC1 -1.86%
Cc1nn(C)cc1C(=O)NNC(=S)Nc1ccc(Cl)cc1 -4.7%
CCOc1ccccc1NC(=O)C1CCCN(S(=O)(=O)c2ccccc2)C1 (centres undefined) 2.37%
COc1ccc(OC)c(/C=N/NC(=O)c2ccc[n+](CC(=O)c3ccccc3)c2)c1 -2.7%
CCOc1ccccc1CN1CCN(C2CCC2)CC1CCO (centres undefined) 8.07%
COc1ccc(CCNC(=O)COC(=O)C2CC2C)cc1 (centres undefined) 9.52%
O=C1[C@H]2[C@@H](c3ccc(F)cc3)N3C(=O)N(c4ccc(C(F)(F)F)cc4)C(=O)[C@@]3(Cc3ccccc3)[C@H]2C(=O)N1C1CCCCC1 5.91%
COCc1c(C(=O)N/N=C\c2cccnc2)nnn1-c1nonc1N 0.8%
Cc1cc(F)ccc1S(=O)(=O)Nc1ccc(C(=O)N(C)Cc2ccco2)cc1 12.5%
O=C(COc1ccccc1Cl)N1N=C(c2cccs2)CC1c1ccco1 (centres undefined) 4.79%
COc1ccc2nc(NC(=O)NC3CCCCC3)sc2c1 -1.14%
O=C(COC(=O)C1CC2CCCC(C1)C2=O)NC(=O)c1ccccc1 (centres undefined) -4.78%
Cc1cc(C)n(-c2nc(O)cc(=O)[nH]2)n1 13.4%
COc1ccc(CSc2nc(N3CCOCC3)c3c(c2C#N)CC(C)(C)OC3)cc1 -2.72%
Oc1ccc(-c2onc3ccc(Cl)cc23)cc1 -12.8%
CCN(c1ccc2c(c1)OCO2)S(=O)(=O)c1cc(Br)cc2c1N(C(=O)C1CC1)CC2 5.06%
CCCOn1c(-n2nc(C)cc2C)nc2ccccc2c1=O 7.25%
CCN(CC)c1ccc(NC(=O)CN2CCN(c3ccccn3)CC2)cc1 -5.15%
CC1CCCN(S(=O)(=O)c2ccc(N(C(=O)c3cnccn3)C(C(=O)NC3CCCCC3)c3cccs3)cc2)C1 (centres undefined) 3.94%
COc1ccc2sc(-c3ccc(S(C)(=O)=O)cc3)c(C#Cc3cncn3C)c2c1 -7.99%
Cc1cc(C)c2c(-n3cccc3)c(C(=O)NNS(=O)(=O)c3ccc(F)cc3)sc2n1 -8.55%
CCN(Cc1ccccc1)S(=O)(=O)c1cc(C(=O)O)ccc1OC 5.66%
CCOC(=O)CNC(=O)CSc1ccc2nnc(-c3cccnc3)n2n1 0.59%
COc1ccccc1/C=C/C=N/n1c(-c2ccc(Cl)cc2Cl)n[nH]c1=S -14.5%
O=C1c2ccccc2C(O)N1Cc1ccccc1Cl (centres undefined) -2.13%
NC(=O)c1nsc(C(=O)N(CCCN2CCOCC2)C(C(=O)NC2CCCCC2)c2ccc(Cl)cc2)c1N (centres undefined) -8.01%
COc1ccc2sc(-c3ccc(N(C)C)cc3)c(C#CCO)c2c1 21.1%
Cc1ccc(NC2CCCN(C(=O)CCc3cn[nH]c3)C2)cc1C (centres undefined) 8.07%
CN1CC(=O)N=C1N 6.53% and -3.63%
CCOc1ccc2c(=O)c(-c3ccc4c(c3)OCCCO4)c(C)oc2c1 -0.35%
CCCNc1ncnc2sc(C)c(C)c12 -0.52%
CCC(C)[C@H](NC(=O)N1CCn2c1nc1ccccc12)C(=O)NCc1ccc(OC)cc1 (some centres undefined) 9.75%
CC(C)C[C@H](NC(=O)C1CC(=O)N(c2ccc3c(c2)OCCO3)C1)C(=O)NC1CCCC1 (some centres undefined) 0.18%
CC(=O)c1sc(N/N=C/c2ccc(C(C)C)cc2)nc1C -6.85%
CCCn1c(C)cc(C(=O)COC(=O)c2c(C)nn(-c3ccccc3)c2C)c1C 0.04%
CCn1c(SCC(=O)Nc2ccc(C)cc2)nc2nc3c(cc2c1=O)CCCC3 3.79%
CC(NC(=O)c1ccccc1C(=O)O)c1ccc(-n2ccnc2)cc1 (centres undefined) -0.91%
CC1CCN(C(=S)NC(=O)c2ccccc2Br)CC1 -4.02%
CCN(CC)S(=O)(=O)c1ccc(Cl)c(C(=O)NC(C)C(c2cccs2)N2CCCC2)c1 (centres undefined) 0.02%
NC(=O)c1ccccc1N=Cc1ccc2ccccc2c1 9.74%
COC(=O)Cc1cnc(NC(=O)CSc2nc(C(C)C)cc(=O)[nH]2)s1 5.45%
O=C(NCc1ccccc1)[C@@H]1CSC2c3ccccc3C(=O)N21 (some centres undefined) 5.1%
COC(=O)C1=C(C)N(C(C)c2ccccc2)C(=O)/C1=C\c1ccco1 (centres undefined) 1.04%
CC(=O)Oc1ccccc1C1=NN(C(C)=O)C(c2ccccc2)C1 (centres undefined) 1.13%
O=C(NCc1cccs1)C(=O)NCC1OCCCN1S(=O)(=O)c1ccc(F)cc1 (centres undefined) 1.51%
CC(C)C(=O)N1CCN(c2nc(-c3ccccc3)c3c(c2C#N)CC(C)(C)OC3)CC1 5.16%
COC(=O)c1nc2n(n1)C(c1ccc([N+](=O)[O-])cc1)C(C(=O)Nc1ccc(Cl)cc1)=C(C)N2 (centres undefined) 3.68%
CCC(=O)Nc1c(C)n[nH]c1C -3.68%
Cn1cc(CCC(=O)NCc2ccc3c(c2)OCO3)c2ccccc21 11.3%
Cc1cccc(C)c1N1C(=O)CN(Cc2ccccc2)C1=S -3%
COc1ccc(CNC(=O)c2ccc(NS(=O)(=O)c3ccc4[nH]c(=O)[nH]c4c3)cc2)cc1OC -5.34%
COc1ccccc1C1C(C#N)=C(N)Oc2c1c(-c1ccccc1)nn2-c1ccccc1 (centres undefined) 3.18%
CCC(C)N1CC(=O)N2Cc3[nH]c4ccccc4c3C[C@H]2C1=O (some centres undefined) 0.63%
Cc1ccccc1CSCCNC(=O)c1ccc(N(C)S(=O)(=O)c2ccccc2)cc1 -1.26%
CC(C)OC(=O)c1cc(NC(=O)C2C3CCC(O3)C2C(=O)O)cc(C(=O)OC(C)C)c1 (centres undefined) -5.36%
O=C(Nc1ccccc1Cl)/C(Cl)=C(\Cl)S(=O)c1ccccc1 (centres undefined) -26.7%
COc1cc(NC(=O)c2ccc(-c3csc(C)n3)cc2)c(OC)cc1Cl 3.93%

activation, active:
COc1ccccc1N=Cc1c(O)c2ccccc2oc1=O 26.5%
COc1ccc(/C=N/Nc2nc3ccccc3c(=O)[nH]2)cc1 30.4%
COc1ccccc1NS(=O)(=O)c1ccc(C(=O)N2CCN(c3ccccc3O)CC2)cc1 21.8%
CC(=O)Oc1ccc2c(C)c(CC(C)O)c(=O)oc2c1 (centres undefined) 24.1%
COc1ccc(-c2sc3ccc(OC)cc3c2C#Cc2ccccn2)cc1 21.3%
COC(=O)Cc1cc(=O)oc2c(C)c(O)ccc12 22.9%
